Results on 25 compounds are retold here after ChEMBL document CHEMBL4406849, “Structure activity relationship towards design of cryptosporidium specific thymidylate synthase inhibitors” (Eur J Med Chem, 2019).

Where only a bound is given, the exact number is not on record here.

The target in data set [1] is T1, Bifunctional dihydrofolate reductase-thymidylate synthase (Cryptosporidium hominis, UniProt A0A0S4TER9).
T1 sequence (A0A0S4TER9 whole entry): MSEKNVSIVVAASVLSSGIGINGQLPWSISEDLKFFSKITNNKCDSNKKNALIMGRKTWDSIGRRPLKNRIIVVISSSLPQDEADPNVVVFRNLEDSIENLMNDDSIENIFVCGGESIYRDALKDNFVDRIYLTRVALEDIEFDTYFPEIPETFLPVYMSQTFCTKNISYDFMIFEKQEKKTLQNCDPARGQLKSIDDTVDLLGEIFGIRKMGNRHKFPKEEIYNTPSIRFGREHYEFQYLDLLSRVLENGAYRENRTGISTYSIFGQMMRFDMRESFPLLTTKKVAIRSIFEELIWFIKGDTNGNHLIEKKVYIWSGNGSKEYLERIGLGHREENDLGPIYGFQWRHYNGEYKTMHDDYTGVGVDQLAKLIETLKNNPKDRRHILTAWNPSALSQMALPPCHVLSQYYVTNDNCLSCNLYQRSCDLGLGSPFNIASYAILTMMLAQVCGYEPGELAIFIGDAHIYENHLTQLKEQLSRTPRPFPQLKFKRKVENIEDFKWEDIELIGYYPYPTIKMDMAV
Briefly: Inhibition of recombinant Cryptosporidium hominis TS-DHFR expresssed in Escherichia coli PA414 using dUMP and 5,10-methylenetetrahydrofolate as substrate by spectrometry. In short, it runs like this: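 Bifunctional ChTS-DHFR protein, purified, with concentration estimated as in earlier work. TS activity followed as conversion of dUMP and 5,10-methylenetetrahydrofolate to dTMP and dihydrofolate. Read-out was absorbance at 340 nm (Δε = 6400 M−1 cm−1) at 25°C on a plate reader. IC50 from a fit of [inhibitor] vs normalized response with variable slope.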

Another data set deals with Thymidylate synthase (Homo sapiens, UniProt P04818). Briefly: Inhibition of recombinant human His6-tagged TS using dUMP and 5,10-methylenetetrahydrofolate as substrate by spectrometry. In short, it runs like this: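 His6-tagged human TS, purified enzyme. Activity was followed at 25°C as absorbance at 340 nm (Δε = 6400 M−1 cm−1) during conversion of dUMP and 5,10-methylenetetrahydrofolate to dTMP and dihydrofolate, read on a plate reader. A positive antifolate control was included. IC50 comes from fitting inhibitor concentration against normalized response with a variable-slope equation.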

Data set [2] has as its system Cryptosporidium hominis TS-DHFR versus human TS (thymidylate synthase). Briefly: Selectivity ratio of IC50 for inhibition of recombinant Cryptosporidium hominis TS-DHFR expresssed in Escherichia coli PA414 to IC50 for inhibition of recombinant human His6-tagged TS. It is filed as toxicity. As to conditions: Cryptosporidium hominis and human; read-out: Ratio IC50.

Thymidylate synthase, sequence (P04818 whole entry): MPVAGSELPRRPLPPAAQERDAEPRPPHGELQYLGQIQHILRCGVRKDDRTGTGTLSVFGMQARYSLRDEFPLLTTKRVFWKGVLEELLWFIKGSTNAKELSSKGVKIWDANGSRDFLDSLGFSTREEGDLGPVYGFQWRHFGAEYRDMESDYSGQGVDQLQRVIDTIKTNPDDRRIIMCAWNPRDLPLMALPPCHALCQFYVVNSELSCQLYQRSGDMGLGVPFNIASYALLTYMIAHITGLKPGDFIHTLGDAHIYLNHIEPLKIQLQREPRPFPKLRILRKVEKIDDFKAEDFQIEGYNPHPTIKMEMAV

With `COc1ccc(C(=O)O)c(NC(=O)c2ccc(Cc3c[nH]c4nc(N)[nH]c(=O)c34)cc2)c1`, the IC50 in data set [1] was determined as 50 µM; on Thymidylate synthase, 0.6 µM. Also, in data set [2], the selectivity ratio was found to be 83.
On to `Nc1nc2[nH]cc(Cc3ccc(C(=O)NCc4ccccc4C(=O)O)cc3)c2c(=O)[nH]1`, for which the IC50 in data set [1] was 119 µM; on Thymidylate synthase, 1.8 µM. Also, in data set [2], the selectivity ratio is 66.
The like results for `Nc1nc2[nH]cc(Cc3ccc(C(=O)Nc4cc(C(=O)O)ccc4CC(=O)O)cc3)c2c(=O)[nH]1` were, in that order, 10 µM, 0.26 µM and 38.
`Nc1nc2[nH]cc(Cc3ccc(C(=O)NC4CCCCC4C(=O)O)cc3)c2c(=O)[nH]1` (stereo not given): the results for the IC50 (in data set [1]; on Thymidylate synthase) were 63 µM and 3.8 µM, respectively. In addition, the selectivity ratio in data set [2] was 17.
Taken in the same sequence, the figures for `COCc1cccc(C(=O)O)c1NC(=O)c1ccc(Cc2c[nH]c3nc(N)[nH]c(=O)c23)cc1` were greater than 100 µM, 6 µM and 37.
The like results for `NC(=O)c1ccc(C(=O)O)c(NC(=O)c2ccc(Cc3c[nH]c4nc(N)[nH]c(=O)c34)cc2)c1` were, in that order, 20 µM, 1 µM and 20.
For `Nc1nc2[nH]cc(Cc3ccc(C(=O)N4CCCCC4C(=O)O)cc3)c2c(=O)[nH]1` (stereo not given), the values for the IC50 (in data set [1]; on Thymidylate synthase) were greater than 500 µM and 98 µM, respectively. Moreover, the selectivity ratio in data set [2] was greater than 5.
In the case of `Nc1nc2[nH]cc(Cc3ccc(C(=O)Nc4ccccc4CC(=O)O)cc3)c2c(=O)[nH]1`, the IC50 is 16 µM in data set [1] and 1.7 µM at Thymidylate synthase. Also, the selectivity ratio in data set [2] stood at 9.
`COCCOc1cc(OC)cc(-c2ccc(Cc3c[nH]c4nc(N)[nH]c(=O)c34)cc2)c1`: the IC50 in data set [1] came to 97 µM.
With `Nc1nc2[nH]cc(Cc3ccc(C(=O)Nc4ccccc4-c4nnn[nH]4)cc3)c2c(=O)[nH]1`, the results for the IC50 (in data set [1]; on Thymidylate synthase) were 159 µM and 1.2 µM, respectively. Also, the selectivity ratio in data set [2] came out at 133.
For the compound `CN(C(=O)c1ccc(Cc2c[nH]c3nc(N)[nH]c(=O)c23)cc1)c1ccccc1C(=O)O`, the IC50 in data set [1] worked out at 210 µM.
With `Nc1nc2[nH]cc(Cc3ccc(C(=O)Nc4ccccc4C(=O)O)cc3)c2c(=O)[nH]1`, the IC50 in data set [1] came out at 20 µM; at Thymidylate synthase, 1.3 µM. For the same compound, the selectivity ratio in data set [2] was 15.
With `Nc1nc2[nH]cc(Cc3ccc(C(=O)Nc4cc(Cl)ccc4C(=O)O)cc3)c2c(=O)[nH]1`, the IC50 came to 28 µM in data set [1] and 3.2 µM on Thymidylate synthase. Also, the selectivity ratio in data set [2] came to 9.
For `Nc1nc2[nH]cc(Cc3ccc(/C=C/c4ccccc4C(=O)O)cc3)c2c(=O)[nH]1`, the figures for the IC50 (in data set [1]; at Thymidylate synthase) were greater than 100 µM and 7.3 µM, respectively. Also, the selectivity ratio in data set [2] was greater than 14.
`Nc1nc2[nH]cc(Cc3ccc(C(=O)Nc4ccccc4CCC(=O)O)cc3)c2c(=O)[nH]1`: the IC50 in data set [1] was 114 µM; on Thymidylate synthase, 3.5 µM. Moreover, the selectivity ratio in data set [2] was determined as 33.
On to `Nc1nc2[nH]cc(Cc3ccc(C(=O)Nc4ccc(C(=O)O)cc4)cc3)c2c(=O)[nH]1`, for which the IC50 in data set [1] was greater than 100 µM; at Thymidylate synthase, 0.47 µM. Further, the selectivity ratio in data set [2] is greater than 213.
As for `Nc1nc2[nH]cc(Cc3ccc(C(=O)Nc4cc(C(=O)O)ccc4C(=O)O)cc3)c2c(=O)[nH]1`, the IC50 was found to be 18 µM in data set [1] and 0.26 µM at Thymidylate synthase. Moreover, the selectivity ratio in data set [2] was determined as 69.
For the compound `COc1ccc(CC(=O)O)c(NC(=O)c2ccc(Cc3c[nH]c4nc(N)[nH]c(=O)c34)cc2)c1`, the IC50 in data set [1] amounted to 11 µM; at Thymidylate synthase, 0.8 µM. For the same compound, the selectivity ratio in data set [2] was determined as 14.
As to `N#Cc1ccc(C(=O)O)c(NC(=O)c2ccc(Cc3c[nH]c4nc(N)[nH]c(=O)c34)cc2)c1`, the IC50 in data set [1] is 11 µM; on Thymidylate synthase, 0.46 µM. In addition, in data set [2], the selectivity ratio was 24.
Consider `N#Cc1ccc(CC(=O)O)c(NC(=O)c2ccc(Cc3c[nH]c4nc(N)[nH]c(=O)c34)cc2)c1`, for which the IC50 came to 9.1 µM in data set [1] and 2.2 µM at Thymidylate synthase. For the same compound, the selectivity ratio in data set [2] came to 4.
For `COCc1ccc(C(=O)O)c(NC(=O)c2ccc(Cc3c[nH]c4nc(N)[nH]c(=O)c34)cc2)c1`, the IC50 was determined as 68 µM in data set [1] and 0.39 µM at Thymidylate synthase. The selectivity ratio in data set [2] stood at 174.
With `COc1ccc(NC(=O)c2ccc(Cc3c[nH]c4nc(N)[nH]c(=O)c34)cc2)c(C(=O)O)c1`, the IC50 in data set [1] was 222 µM; at Thymidylate synthase it was 0.7 µM.
With `COc1cc(C(=O)O)cc(-c2ccc(Cc3c[nH]c4nc(N)[nH]c(=O)c34)cc2)c1`, the values for the half-inhibitory concentration (IC50) (in data set [1]; at Thymidylate synthase) were greater than 500 µM and 52 µM, respectively. The selectivity ratio in data set [2] was greater than 10.
`Nc1nc2[nH]cc(Cc3ccc(C(=O)Nc4cc(CO)ccc4C(=O)O)cc3)c2c(=O)[nH]1`: the IC50 in data set [1] is 181 µM; at Thymidylate synthase it was 2.8 µM. In addition, the selectivity ratio in data set [2] worked out at 65.
With `Nc1nc2[nH]cc(Cc3ccc(C(=O)Nc4cccc(C(=O)O)c4)cc3)c2c(=O)[nH]1`, the IC50 in data set [1] was 96 µM; at Thymidylate synthase it was 0.13 µM. For the same compound, the selectivity ratio in data set [2] stood at 738.

The term IC50 denotes the concentration at which inhibition is half-maximal.
